# An excerpt weighted towards active compounds, which were near 11% of everything screened.
# M1 antagonist: antagonists of rat M1 muscarinic receptor; hit rate 3.4% among 64,000; B-score at 10 µM; CHO-M1 cells, Fluo-4 calcium, ACh EC80 antagonist mode; stronger effect = lower value;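 active = calcium fluorescence response, raw or row-and-column corrected B-score, differing from the plate sample mean either way at a set confidence level, mostly lower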
# S1P1 ag pot: S1P1 (human) agonism or agonism potentiation | P21453 | S1P1 CRE-bla cells, forskolin, beta-lactamase FRET, potentiator mode; S1P1 agonist co-added at EC20, 2 nM; 100% = saturating reference agonist, 0% = basal | activation, % at 9.5 µM | hit rate 0.57% among 56,000 | AID 449;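 active = activation above a cutoff set at the mean activation of all tested compounds plus 3 SD, cut at about 54% in these data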;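 note: forskolin at 4 µM as EC80 and the EC20 agonist is SEW2871; 100% = SEW2871 at its EC100 plus forskolin at EC80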
# Target sequence (P21453 whole entry, looked up): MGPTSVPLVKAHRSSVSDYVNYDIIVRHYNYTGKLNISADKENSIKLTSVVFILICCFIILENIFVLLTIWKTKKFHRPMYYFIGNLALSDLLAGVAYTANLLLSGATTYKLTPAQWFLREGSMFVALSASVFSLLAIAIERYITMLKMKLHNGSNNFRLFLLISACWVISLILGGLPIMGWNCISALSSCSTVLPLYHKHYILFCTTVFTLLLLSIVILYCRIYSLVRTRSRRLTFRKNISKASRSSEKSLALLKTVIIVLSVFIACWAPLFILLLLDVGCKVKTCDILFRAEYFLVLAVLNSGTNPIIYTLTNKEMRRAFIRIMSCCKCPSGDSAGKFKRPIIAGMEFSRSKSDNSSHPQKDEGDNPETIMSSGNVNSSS
# D1 mod: allosterically modulates the human D1 dopamine receptor | AID 641 | P21728 | HEK293 D1, CRE-luciferase, dopamine EC30 potentiation; actives deviate in either direction | hit rate 5.9% among 58,000 | B-score at 10 µM;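 active = luminescence count or its row- and column-corrected plate score outside the 99.7% band of the plate's sample wells, on either side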
# M1 ag: agonists of M1 muscarinic receptor | AID 626 | CHO-M1 cells, Fluo-4 calcium fluorescence, agonist mode; stronger effect = higher value | hit rate 3% among 64,000 | B-score at 10 µM;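 active = fluorescence rise, raw or as B-score row- and column-corrected plate score, outside the 99.7% band of its plate's samples, either direction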
# S1P3 ag: S1P3 (human) receptor agonism; Q99500; S1P3 NFAT-BLA reporter cells, FRET ratio; relative to 1 µM S1P, basal subtracted; activation, % at 4.5 µM; hit rate 0.1% among 60,000; AID 373;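 active = activation above the screen-wide mean plus 3 SD, cut at about 4.5% in these data, passing the limit was not always enough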
#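 Material: Human S1P3 NFAT-BLA reporter CHO cells | Incubation: Overnight plating, 4 h compound 37 °C, 2 h substrate RT | Signal: FRET β-lactamase substrate fluorescence, excitation 405 nm, 460/535 nm emission ratio, background-subtracted | Compound: 4.5 µM final, single dose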
# D1 PAM confirm: confirmation of human D1 dopamine receptor allosteric modulators. shares compounds with D1 mod. HEK293 D1 CRE-luciferase, dopamine EC30 potentiation; stronger effect = higher value. luminescence at 10 µM. hit rate 88% among 2,200;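 active = luminescence in either of two replicates above the same-plate mean plus 3 SD of the low-dose dopamine control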
# D1 ag no DA: D1 (human) signaling in absence of dopamine; hit rate 0.8% among 1,900; luminescence at 10 µM; shares compounds with D1 mod; HEK293 D1 CRE-luciferase, luminescence, no dopamine; stronger effect = higher value; in the data active = luminescence above about 3900
# Isoprot counter: isoproterenol response counter-screen activity for D1 modulators. shares compounds with D1 mod. HEK293 D1 CRE-luciferase, isoproterenol EC30 counter-screen; stronger effect = higher value. luminescence at 10 µM. hit rate 63% among 2,200. AID 647;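 active = luminescence in either replicate above plate mean of wells with a partly effective reference agonist dose plus 3 SD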;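 note: isoproterenol raises cAMP through native beta-adrenoceptor Gs so signal bypasses D1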
# * = called active by the depositor; · = not tested or not shown.
SMILES,M1 antagonist,S1P1 ag pot,D1 mod,M1 ag,S1P3 ag,D1 PAM confirm,D1 ag no DA,Isoprot counter
Cc1ccccc1NC(=O)c1c(O)c2cccc3c2n(c1=O)CCC3,-0.096,-32,-0.27,-0.38,0,·,·,·
CCOC(=O)c1cc(-c2ccccc2)sc1N,0.0059,·,12*,0.47,-1,19816*,1684,3836*
CN1CCN(Cc2c(C#N)c3ccccc3n2C)CC1,·,-12,0.012,·,0,·,·,·
CCn1c(COc2ccccc2OC)nnc1SCC#N,0.53,4,-0.11,0.37,-1,·,·,·
COc1cc2c(cc1OC)-c1cc(N3CCCCCC3)nc(=O)n1CC2,0.17,-78,3.9*,-0.31,2,21696*,2196,10616*
COC(=O)c1cc(CSc2nnc(NC3CCCCC3)s2)oc1C,-1.2,21,10*,0.9,-1,10504*,1400,2860*
Cc1oc(-c2ccc3c(c2)OCCO3)cc1C(=O)NC(CCC(=O)O)C(=O)O (centres undefined),0.99,-4,-0.95,-0.21,1,·,·,·
CNc1ccccc1-c1nc2ccccc2n(C)c1=O,-0.15,-6,·,-0.24,-2,·,·,·
Cc1ccc(-c2nc3cc(C)ccc3o2)cc1,0.031,-48,-2.7,-0.25,0,·,·,·
Cc1cc(C)cc(OCc2nnc(SCC(=O)N3CCN(c4ccccc4)CC3)o2)c1,-0.79,2,0.12,1.8,0,·,·,·
CC(OC(=O)CCCN1C(=O)c2ccccc2C1=O)C(=O)Nc1ncc(Cl)cc1Cl (centres undefined),-0.068,-8,0.082,-0.3,-2,·,·,·
Cc1cc(C)c2c(c1)-c1c(ssc1=S)C(C)(C)N2C(=O)CSc1nncn1C,0.087,-18,0.25,-0.19,0,·,·,·
CCOC(=O)N1CCN(C(=O)c2ccc3c(=O)n(CCc4ccccc4)c(=S)[nH]c3c2)CC1,-0.17,6,-1.6,-0.39,-1,·,·,·
CN(Cc1ccccc1)c1nc2c(c(=O)[nH]c(=O)n2C)n1Cc1ccccc1Cl,0.69,-34,17*,0.042,-1,21184*,1740,8160*
Cc1c(NC(=O)CC2CC(C)OC2=O)c(=O)n(-c2ccccc2)n1C (centres undefined),-0.99,-16,-0.096,-0.23,0,·,·,·
O=C(NCCc1ccccc1)c1cnn2c(C(F)F)cc(C3CC3)nc12,-0.42,·,5.1*,0.0037,0,12520*,1540,4428*
CCOc1ccc(N2CC(C(=O)OC)CC2=O)cc1 (centres undefined),0.074,·,0.034,0.0091,-1,·,·,·
COc1ccc(N(CC(=O)Nc2cc(OC)ccc2OC)S(=O)(=O)c2c(C)nn(C)c2C)cc1,-0.89,-52,8.7*,-0.8,22,14244*,1416,4064*
CCC(=O)c1cc(F)c(N2CCN(S(=O)(=O)c3ccc(C)cc3)CC2)cc1C,-0.0058,18,-0.55,-0.32,-2,·,·,·
Cc1ccc(-c2cc(C(F)F)nc(NCc3cccnc3)n2)cc1,0.64,·,13*,-0.46,·,16464*,·,4600*
COc1ccc(Cc2nn3c(-c4ccccc4Br)nnc3s2)cc1,-0.34,-6,5.4*,0.5,0,8536*,1392,4900*
CCOC(=O)CSc1nnc(CSc2nc3sc4c(c3c(=O)[nH]2)CCC4)n1C,0.054,-4,2.6*,0.56,-1,7200,1740,2940
O=S1(=O)C=CC(N2CCOCC2)C1 (centres undefined),0.54,·,0.09,-0.19,·,·,·,·
Cc1ccc(-n2cnnn2)c2cccnc12,0.0087,6,2.6*,-0.54,0,8320*,1580,3228
COc1ccc(S(=O)(=O)N2CCC(C(=O)Nc3cccc(Cl)c3)CC2)cc1OC,0.32,24,0.55,-0.77,-2,·,·,·
SMILES,M1 antagonist,S1P1 ag pot,D1 mod,M1 ag,S1P3 ag,D1 PAM confirm,D1 ag no DA,Isoprot counter
COC(=O)c1ccc(CSc2ccc3nnc(-c4ccc(OC)c(OC)c4)n3n2)o1,-0.59,-40,-0.74,1.9,0,·,·,·
COc1cc(OC)c(-c2nn3c(C4CCCCC4)nnc3s2)cc1OC,-0.38,-75,5.2*,0.041,0,10724*,1788,6364*
COC(=O)c1ccccc1NC(=O)C1CCCN(S(C)(=O)=O)C1 (centres undefined),0,-14,0.81,-0.25,0,·,·,·
Cc1c(-c2cccs2)[n+](=O)c2c(n1[O-])CCCC2,0.021,-8,-0.68,-0.021,-3,·,·,·
CCn1c(SCc2nc(-c3ccc(OC)c(OC)c3)no2)nnc1-c1cccs1,-1,·,5.3*,0,0,11432*,1604,3160*
Cc1ccc2c(c1)c(-c1ccccc1)nc1nncn12,-0.28,9,9.1*,-0.035,-1,13296*,1752,3264*
Cc1ccc2nc(NCCO)nc(-c3ccccc3)c2c1,-0.96,5,14*,-0.16,0,19388*,·,3656*
CCC(C)C(NS(=O)(=O)c1ccc(C)cc1)C(=O)NCCN1CCOCC1 (centres undefined),·,2,·,·,0,·,·,·
CCOC(=O)c1c(NC(=O)C(F)(OC)C(F)(F)F)sc(C(=O)N2CCCCC2)c1C (centres undefined),0.13,-43,2,0.52,-1,·,·,·
CCCCc1c(O)nc(SCC(=O)N2CCOCC2)[nH]c1=O,0.42,·,-0.44,-0.48,·,·,·,·
Cc1ccc(S(=O)(=O)N(Cc2cc3cc4c(cc3[nH]c2=O)OCCO4)CC2CCCO2)cc1 (centres undefined),0.2,-5,0.93,-0.51,0,·,·,·
O=C(CCn1c(=O)oc2ccccc21)Nc1cccc(Cl)c1,-0.08,-10,14*,-1.3,-1,6680,1488,2256
O=C(CSc1nnc(-c2ccccc2Br)o1)N1CCc2ccccc2C1,-0.087,11,9.9*,-0.21,1,18392*,1512,3928*
CCc1ccc(-c2cn(-c3nc(C)cc(C)n3)c(=N)o2)cc1,-0.98,8,1,-0.57,1,·,·,·
CCOC(=O)C1=C(C)NC(=O)C(C(N)=O)C1c1ccccc1 (centres undefined),0.23,-24,0.62,-0.021,-1,·,·,·
COc1ccc(CCN2CC(C#N)=C3c4cc(OC)c(OC)cc4CCN3C2)cc1OC,-0.49,-10,5*,2.2,-1,14004*,1736,5556*
C=C(C)C1Cc2nc(N)nc(C)c2C1 (centres undefined),-1.1,-16,14*,-0.87,0,14408*,1772,4520*
O=C(Cc1ccccc1)N[C@H](c1ccccc1)P(=O)(O)CO,0.032,-16,-0.19,-0.057,0,·,·,·
COc1cc2c(cc1OC)-c1cc(NC3CCCCCC3)nc(=O)n1CC2,1.2,-55,4*,0.31,1,20748*,2368,16100*
